For one assay, the system named is pBR322 plasmid DNA. As to the kind of experiment: DNA nicking assay. It is filed as biochemical. Particulars: with Fenton's reagent; 10 µg/mL. The procedure, abridged:
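pBR322 supercoiled plasmid (2 µL of a 50 µg/100 µL stock) mixed with 10 µL Fenton's reagent (80 mM FeCl₃, 30 mM H₂O₂, 50 mM ascorbic acid) and test compound (2–10 µg/mL) in water to 20 µL. Incubated for 30 min at 37 °C, then run on 1% agarose gel. Form I, II and III percentages were derived by densitometry. Water replaced Fenton's reagent as the negative control, and rutin served as the positive control.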

The test system of the next assay is VRE. As to the kind of experiment: Kirby-Bauer disc diffusion. Particulars: HFM-2P, teicoplanin 30 µg/disc. The assay is classed as cell-based, Vancomycin-resistant Enterococcus. The procedure, abridged: (§1)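 Kirby-Bauer method. Mueller Hinton agar plates were seeded with the test bacteria. Discs carrying 30 µg of test compound were placed on the surface and left to diffuse for 30 min at 4 °C. Plates were incubated at 37 °C, and inhibition zones were measured in mm.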

The subject of a further assay is MRSA. As to the kind of experiment: Kirby-Bauer disc diffusion. Particulars: Staphylococcus aureus. The assay is classed as cell-based, methicillin-resistant Staphylococcus aureus. Put shortly: as §1
In another assay the test system is S. Typhimurium TA100. Particulars: highest dose 250 μg/100 μL, cited from earlier work.
For the next assay, the system named is S. Typhimurium TA98. Particulars: highest dose 250 μg/100 μL, ref Sharma et al.[46]; cited from earlier work.

Where two headings read alike, the source gives them in different places.

As to `C[C@@H]1O[C@@H](OC[C@H]2O[C@@H](Oc3c(-c4ccc(O)c(O)c4)oc4cc(O)cc(O)c4c3=O)[C@H](O)[C@@H](O)[C@@H]2O)[C@H](O)[C@H](O)[C@H]1O` [Rutin, rutin], in the assay on pBR322 plasmid DNA, the “Form I (supercoiled) DNA” value was determined as 54.72% and the “Form II DNA” value came out at 45.27%. For teicoplanin, the Zone of inhibition with VRE turned out to be 15 mm. Regarding `CN[C@H](CC(C)C)C(=O)N[C@H]1C(=O)N[C@@H](CC(N)=O)C(=O)N[C@H]2C(=O)N[C@H]3C(=O)N[C@H](C(=O)N[C@H](C(=O)O)c4cc(O)cc(O)c4-c4cc3ccc4O)[C@H](O)c3ccc(c(Cl)c3)Oc3cc2cc(c3O[C@@H]2O[C@H](CO)[C@@H](O)[C@H](O)[C@H]2O[C@H]2C[C@](C)(N)[C@H](O)[C@H](C)O2)Oc2ccc(cc2Cl)[C@H]1O` [vancomycin], the zone of inhibition at 30 µg/disc in the assay with MRSA was 18 mm. As for `CC1OC(n2ccc(NC(=O)c3ccc(N)cc3)nc2=O)CCC1OC1OC(C)C(N(C)C)C(O)C1O` (stereo not shown) [plicacetin], in the assay with S. Typhimurium TA100 (ref Devi et al.[33]), the Antimutagenic activity is recorded as 41.10–88.53%.

Regarding salvianolic acid B, the results for the Antimutagenic activity in the assay with S. Typhimurium TA100 (ref Sharma et al.[46]) and in the assay on S. Typhimurium TA98 were 41.10–88.53% and 47.87–88.11%, respectively.

As a reminder, the zone of inhibition is the size of the clear area around the sample on an inoculated plate. A high value points to a stronger effect on the plate.

Source of the values: paper PMC12271353 (Scientific Reports, 2025).
